Data from ChEMBL document CHEMBL4819033, “Synthesis of Bioactive Diarylheptanoids from Alpinia officinarum and Their Mechanism of Action for Anticancer Properties in Breast Cancer Cells” (J Nat Prod, 2021).
Calls of active or inactive are those of the source. No cut-off for these calls is given here.

How the values were obtained:
MCF7 [1] = assay: Antiproliferative activity against human MCF7 cells assessed as reduction in cell viability after 72 hrs by MTT assay; type: functional, cell-based; conditions: for IC50: MCF7, 72 h
Outline: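 MCF-7 cells (DMEM, 10% FBS, 37 °C, 5% CO2) seeded 5 × 10³/well, left overnight, then exposed to compounds (0−50 μM) for 72 h. MTT added to 0.5 mg/mL final; formazan solubilised overnight with 10% SDS in 0.01 N HCl, absorbance at 570 nm. IC50 taken relative to vehicle (0.1% DMSO) as 100% survival. Triplicate determinations, three independent experiments; paclitaxel as positive control.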

U2OS = assay: Antiproliferative activity against human U2OS cells assessed as reduction in cell viability after 72 hrs by MTT assay; type: functional, cell-based
Outline: (§1)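 U2-OS (ATCC) or INT-407 cells, cultured in DMEM with 10% FBS at 37 °C, 5% CO2, assayed by MTT reduction under the conditions used for MCF-7: 72 h exposure, absorbance at 570 nm, viability relative to 0.1% DMSO vehicle control; INT-407 tested up to 50 μM.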

[2] = Antiproliferative activity against human INT-407 cells assessed as reduction in cell viability up to 50 uM after 72 hrs by MTT assay; type: cell-based; conditions: intestine 407, 72 h; outline: as §1
MCF7 [3] = assay: Inhibition of colony formation in human MCF7 cells incubated for 10 days by crystal violet staining based assay; type: functional, cell-based; conditions: dose 1-5 µM, time 10.0 day
Outline: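 Clonogenic survival: MCF-7 cells, 1 × 10³ per well, seeded overnight, then grown with 1, 2.5 or 5 μM in complete medium for 10 days. Colonies fixed with MeOH, stained with 0.5% crystal violet in 1:1 MeOH–water, counted. Surviving fraction corrected for plating efficiency, relative to vehicle; triplicates, three repeats.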

MCF7 [4] = assay: Induction of apoptosis in human MCF7 cells assessed as increase in sub-G1 cell population at 5 uM after 48 hrs by propidium iodide/RNase A staining based flow cytometric analysis (reference value: 5.4 +/- 2.1 %); type: functional
MCF7 [5] = assay: Induction of apoptosis in human MCF7 cells assessed as increase in sub-G1 cell population at 10 uM after 48 hrs by propidium iodide/RNase A staining based flow cytometric analysis (reference value: 5.4 +/- 2.1 %); type: functional
MCF7 [6] = assay: Induction of cell cycle arrest in human MCF7 cells assessed as accumulation at G2 phase at 5 to 10 uM incubated for 24 hrs by propidium iodide/RNase A staining based flow cytometry; type: functional; conditions: dose 5-10 µM
Outline: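 For the cell cycle, MCF-7 cells were exposed to vehicle, 5 or 10 μM for 24 h, stained with PI/RNase in 0.1% sodium citrate containing Triton X-100, and phase distribution was quantified by flow cytometry. Three experiments, each in triplicate.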

MCF7 [7] = assay: Induction of ROS generation in human MCF7 cells at 5 to 10 uM up to 3 hrs by DCFH-DA dye based flow cytometric analysis; type: functional, cell-based; conditions: dose 5-10 µM, time hrs <=3
MCF7 [8] = assay: Induction of ROS generation in human MCF7 cells at 5 to 10 uM incubated for 6 hrs by DCFH-DA dye based flow cytometric analysis; type: functional, cell-based; conditions: dose 5-10 µM
Outline: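 MCF-7 cells (1 × 10⁵/well) loaded with DCFH-DA (10 μM, 30 min), washed, then exposed to 5 or 10 μM for various periods (6 h quantified); H2O2 100 μM as positive control. DCF green fluorescence (ex 480/em 530 nm) read by flow cytometry, expressed as fold of vehicle. Three repeats in triplicate.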

MCF7 [9] = assay: Induction of mitochondrial membrane potential loss in human MCF7 cells incubated for 6 hrs by JC1 staining based flow cytometry; type: functional, cell-based; conditions: dose 5-10 µM
Outline: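 JC-1 assay: MCF-7 cells (1 × 10⁵/well) treated at 5 or 10 μM (legend gives 6 h, methods 8 h), stained with JC-1 (5 μg/mL) for 30 min, trypsinised, and analysed by flow cytometry. MMP loss scored from the drop in red fluorescence MFI as fold of vehicle; CCCP 10 μM as positive control. Five repeats in triplicate.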

MCF7 [10] = assay: Induction of lysosomal membrane permeabilization in human MCF7 cells at 5 to 10 uM […] by AO staining based flow cytometry; type: functional, cell-based; conditions: dose 5-10 µM
MCF7 [11] = assay: Induction of lysosomal membrane permeabilization in human MCF7 cells after 6 hrs by AO staining based flow cytometry; type: functional, cell-based; conditions: dose 5-10 µM
Outline: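 MCF-7 cells treated at 5 or 10 μM (0−10 μM) for various periods, washed with PBS, then stained with acridine orange (10 μM, 15 min, 37 °C) and analysed by flow cytometry. LMP measured from green-channel MFI at 6 h as fold of vehicle; five repeats in triplicate.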

| Compound | Activity (MCF7 [1]) | IC50 (MCF7 [1]) | IC50 (U2OS) | Activity [2] | inhibition (MCF7 [3]) | Activity (MCF7 [4]) | Activity (MCF7 [5]) | Activity (MCF7 [6]) | Activity (MCF7 [7]) | Activity (MCF7 [8]) | Activity (MCF7 [9]) | Activity (MCF7 [10]) | Activity (MCF7 [11]) |
| --- | --- | --- | --- | --- | --- | --- | --- | --- | --- | --- | --- | --- | --- |
| COc1cc(CC/C=C/C(=O)CCc2ccccc2)ccc1O | Dose-Dependent Effect | 3.9 µM | 10.7 µM | Non-Toxic | Dose-Dependent Effect | 16.3% | 27.5% | Active | inactive | Active | Dose-Dependent Effect | inactive | Dose-Dependent Effect |
| COc1cc(CC[C@H](O)CC(=O)CCc2ccccc2)ccc1O | Dose-Dependent Effect | > 50 µM | – | – | – | – | – | – | – | – | – | – | – |
| COc1cc(CC[C@@H](O)CC(=O)CCc2ccccc2)ccc1O | Dose-Dependent Effect | > 50 µM | – | – | – | – | – | – | – | – | – | – | – |
